Assay results: ChEMBL document CHEMBL1268928, “Design and synthesis of novel pyrimidine hydroxamic acid inhibitors of histone deacetylases” (Bioorg Med Chem Lett, 2010); call rule not given here
pIC50: −log10 of the molar value.

Columns and labels:
Histone deacetylase = experiment: Inhibition of HDAC in human HeLa cell nuclear extracts by fluorimetric assay; assay type: protein assay
HCT-116 [1] = experiment: cells; assay type: functional; conditions: Homo sapiens, HCT-116, 72 h
HeLa = experiment: cells; assay type: functional; conditions: Homo sapiens, 72 h
U-937 = experiment: cells; assay type: functional; conditions: Homo sapiens, U-937, 72 h
HuT78 = experiment: cells; assay type: functional; conditions: Homo sapiens, HuT78, 72 h
[2] = Metabolic stability in human liver microsomes at 10 uM after 30 mins; assay type: ADME, Microsome; conditions: read-out: Stability
Method in brief: (§1)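 Compound at 10 µM incubated with human or mouse liver microsomes. Read-out is the percentage of parent remaining after 30 min.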

[3] = Metabolic stability in mouse liver microsomes at 10 uM after 30 mins; assay type: ADME, Microsome; conditions: read-out: Stability; method in brief: as §1
[4] = Apparent permeability of the compound by PAMPA assay; assay type: ADME
Cytochrome P450 1A2 = target: T1, Cytochrome P450 1A2 (Homo sapiens, UniProt P05177); experiment: Inhibition of CYP1A2 at 50 uM; assay type: ADME
T1 sequence (P05177 whole entry): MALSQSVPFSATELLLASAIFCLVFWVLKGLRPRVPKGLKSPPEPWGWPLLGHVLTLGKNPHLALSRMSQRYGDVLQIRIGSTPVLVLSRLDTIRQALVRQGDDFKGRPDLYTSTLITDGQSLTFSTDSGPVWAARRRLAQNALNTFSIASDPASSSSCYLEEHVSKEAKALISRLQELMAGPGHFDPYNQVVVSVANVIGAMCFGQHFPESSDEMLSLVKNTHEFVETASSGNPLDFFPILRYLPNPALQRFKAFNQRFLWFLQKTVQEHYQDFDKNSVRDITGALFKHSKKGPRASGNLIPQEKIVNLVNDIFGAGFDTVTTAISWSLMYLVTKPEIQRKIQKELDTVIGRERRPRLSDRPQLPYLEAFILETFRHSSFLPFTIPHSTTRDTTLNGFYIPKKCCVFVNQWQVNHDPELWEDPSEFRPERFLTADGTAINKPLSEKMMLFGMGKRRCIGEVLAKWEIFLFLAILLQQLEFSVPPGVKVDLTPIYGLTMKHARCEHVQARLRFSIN

Cytochrome P450 2A6 = target: T2, Cytochrome P450 2A6 (Homo sapiens, UniProt P11509); experiment: Inhibition of CYP2A6 at 50 uM; assay type: ADME
T2 sequence (P11509 whole entry): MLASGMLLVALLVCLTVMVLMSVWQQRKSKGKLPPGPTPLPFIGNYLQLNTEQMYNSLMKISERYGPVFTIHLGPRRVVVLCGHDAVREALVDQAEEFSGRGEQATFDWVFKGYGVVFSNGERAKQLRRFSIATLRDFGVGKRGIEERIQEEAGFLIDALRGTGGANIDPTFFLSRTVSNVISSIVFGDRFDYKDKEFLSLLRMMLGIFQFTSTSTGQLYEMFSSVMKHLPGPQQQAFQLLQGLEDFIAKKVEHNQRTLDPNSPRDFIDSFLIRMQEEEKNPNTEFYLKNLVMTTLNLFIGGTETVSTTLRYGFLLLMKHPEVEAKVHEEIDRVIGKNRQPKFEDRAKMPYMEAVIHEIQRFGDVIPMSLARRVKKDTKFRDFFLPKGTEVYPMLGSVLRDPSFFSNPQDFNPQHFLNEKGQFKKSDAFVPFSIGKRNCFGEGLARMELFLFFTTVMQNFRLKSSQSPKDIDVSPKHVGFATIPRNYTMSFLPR

Cytochrome P450 2C8 = target: T3, Cytochrome P450 2C8 (Homo sapiens, UniProt P10632); experiment: Inhibition of CYP2C8 at 50 uM; assay type: ADME
T3 sequence (P10632 whole entry): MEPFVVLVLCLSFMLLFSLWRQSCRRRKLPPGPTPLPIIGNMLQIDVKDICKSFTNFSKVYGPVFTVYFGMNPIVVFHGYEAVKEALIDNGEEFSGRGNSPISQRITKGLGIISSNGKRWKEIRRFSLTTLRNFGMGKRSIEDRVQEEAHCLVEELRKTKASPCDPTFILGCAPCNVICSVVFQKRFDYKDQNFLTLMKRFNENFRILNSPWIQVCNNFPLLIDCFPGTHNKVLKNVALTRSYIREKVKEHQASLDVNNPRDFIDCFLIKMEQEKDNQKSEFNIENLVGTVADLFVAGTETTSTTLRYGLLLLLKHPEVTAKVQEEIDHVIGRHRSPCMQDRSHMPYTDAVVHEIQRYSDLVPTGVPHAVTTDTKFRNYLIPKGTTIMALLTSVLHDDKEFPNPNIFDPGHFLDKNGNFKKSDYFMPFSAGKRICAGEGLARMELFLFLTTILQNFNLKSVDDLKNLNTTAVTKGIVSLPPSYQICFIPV

Cytochrome P450 2C19 = Cytochrome P450 2C19 (Homo sapiens, UniProt P33261); experiment: Inhibition of CYP2C19 at 50 uM; assay type: ADME
Cytochrome P450 3A4 = Cytochrome P450 3A4 (Homo sapiens, UniProt P08684); experiment: Inhibition of CYP3A4 at 50 uM; assay type: ADME
Cytochrome P450 2D6 = Cytochrome P450 2D6 (Homo sapiens, UniProt P10635); experiment: Inhibition of CYP2D6 at 50 uM; assay type: ADME
[5] = target: Voltage-gated inwardly rectifying potassium channel KCNH2 (Homo sapiens, UniProt Q12809); experiment: Inhibition of human ERG channel
[6] = Oral bioavailability in CD1 mouse at 3 mg/kg; assay type: ADME, organism-based; conditions: in vivo
Method in brief: (§2)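 Cassette PK study in CD1 mice, dosed 3 mg/kg po and 1 mg/kg iv. Cmax was measured in plasma and spleen, and oral bioavailability F was derived.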

[7] = Cmax in CD1 mouse spleen at 3 mg/kg, po or 1 mg/kg, iv; assay type: ADME, organism-based; method in brief: as §2
[8] = Cmax in CD1 mouse plasma at 3 mg/kg, po or 1 mg/kg, iv; assay type: ADME, organism-based; method in brief: as §2
HCT-116 [9] = experiment: Antitumor activity against human HCT116 cells xenografted in CrTac:NCr-Fox1 (nu) athymic mouse assessed as tumor weight at 50 mg/kg, po qd for 16 days relative to untreated control; assay type: functional
Method in brief: (§3)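 Female athymic mice (n = 14) bearing established bilateral HCT116 colon carcinoma xenografts; oral dosing once daily for 16 days at 50 mg/kg. Read-outs are final tumour weight and mean tumour volume, each relative to control. Body weight was monitored.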

HCT-116 [10] = experiment: Antitumor activity against human HCT116 cells xenografted in CrTac:NCr-Fox1 (nu) athymic mouse assessed as tumor volume at 50 mg/kg, po qd for 16 days relative to untreated control; assay type: functional; method in brief: as §3
[11] = Drug level in tumor of human HCT116 cells xenografted in CrTac:NCr-Fox1 (nu) athymic mouse at 50 mg/kg, po qd for 16 days measured after 4 hrs; assay type: ADME, organism-based, Neoplasm, HCT-116; design: dose 50 mg/kg, route oral; conditions: in vivo
Method in brief: (§4)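 Tissue levels measured in female athymic mice bearing bilateral HCT116 xenografts after oral 50 mg/kg once daily for 16 days. Sampled at 0.5, 1 and 4 h post dose. Plasma is reported in nM; tumour and spleen in nmol/kg. The 1 h values are the mean of three samples; 0.5 and 4 h values are means of two.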

[12] = Drug level in tumor of human HCT116 cells xenografted in CrTac:NCr-Fox1 (nu) athymic mouse at 50 mg/kg, po qd for 16 days measured after 1 hr; assay type: ADME, organism-based, Neoplasm, HCT-116; design: dose 50 mg/kg, route oral; conditions: in vivo; method in brief: as §4
[13] = Drug level in tumor of human HCT116 cells xenografted in CrTac:NCr-Fox1 (nu) athymic mouse at 50 mg/kg, po qd for 16 days measured after 0.5 hrs; assay type: ADME, organism-based, Neoplasm, HCT-116; design: dose 50 mg/kg, route oral; conditions: in vivo; method in brief: as §4
Spleen [14] = experiment: Drug level in spleen of human HCT116 cells xenografted in CrTac:NCr-Fox1 (nu) athymic mouse at 50 mg/kg, po qd for 16 days measured after 0.5 hrs; assay type: ADME, organism-based, HCT-116; design: dose 50 mg/kg, route oral; conditions: in vivo; method in brief: as §4
Spleen [15] = experiment: Drug level in spleen of human HCT116 cells xenografted in CrTac:NCr-Fox1 (nu) athymic mouse at 50 mg/kg, po qd for 16 days measured after 1 hr; assay type: ADME, organism-based, HCT-116; design: dose 50 mg/kg, route oral; conditions: in vivo; method in brief: as §4
Spleen [16] = experiment: Drug level in spleen of human HCT116 cells xenografted in CrTac:NCr-Fox1 (nu) athymic mouse at 50 mg/kg, po qd for 16 days measured after 4 hrs; assay type: ADME, organism-based, HCT-116; design: dose 50 mg/kg, route oral; conditions: in vivo; method in brief: as §4
[17] = Drug level in plasma of human HCT116 cells xenografted in CrTac:NCr-Fox1 (nu) athymic mouse at 50 mg/kg, po qd for 16 days measured after 1 hr; assay type: ADME, organism-based, HCT-116; design: dose 50 mg/kg, route oral; conditions: read-out: Drug uptake; method in brief: as §4
[18] = Drug level in plasma of human HCT116 cells xenografted in CrTac:NCr-Fox1 (nu) athymic mouse at 50 mg/kg, po qd for 16 days measured after 4 hrs; assay type: ADME, organism-based, HCT-116; design: dose 50 mg/kg, route oral; conditions: read-out: Drug uptake; method in brief: as §4
[19] = Permeability from basolateral to apical side in human Caco-2 cells; assay type: ADME, cell-based; conditions: read-out: permeability
Mus musculus [20] = experiment: Inhibition of HDAC in tumor tissue of human HCT116 cells xenografted CrTac:NCr-Fox1 (nu) athymic mouse assessed as increase in histone H3 acetylation at 50 mg/kg, po qd for 16 days measured 1 hr post dose by Western blot relative to untreated control; assay type: functional, HCT-116
Method in brief: (§5)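 Female athymic nude mice bearing established bilateral HCT116 colon carcinoma xenografts (n = 14), dosed orally once daily for 16 days at 50 mg/kg. Tumour tissue taken after the final dose; histone H3 acetylation by Western blot with anti-acetylated H3 antibody. Band intensity by densitometry, normalised to GAPDH, and expressed as % of DMSO controls. One animal per value, n = 1–3.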

Mus musculus [21] = experiment: Inhibition of HDAC in human HCT116 cells xenografted CrTac:NCr-Fox1 (nu) athymic mouse assessed as increase in histone H3 acetylation at 50 mg/kg, po qd for 16 days measured 4 hrs post dose by Western blot relative to untreated control; assay type: functional, HCT-116; method in brief: as §5

Sequence of Cytochrome P450 2D6 (P10635 whole entry): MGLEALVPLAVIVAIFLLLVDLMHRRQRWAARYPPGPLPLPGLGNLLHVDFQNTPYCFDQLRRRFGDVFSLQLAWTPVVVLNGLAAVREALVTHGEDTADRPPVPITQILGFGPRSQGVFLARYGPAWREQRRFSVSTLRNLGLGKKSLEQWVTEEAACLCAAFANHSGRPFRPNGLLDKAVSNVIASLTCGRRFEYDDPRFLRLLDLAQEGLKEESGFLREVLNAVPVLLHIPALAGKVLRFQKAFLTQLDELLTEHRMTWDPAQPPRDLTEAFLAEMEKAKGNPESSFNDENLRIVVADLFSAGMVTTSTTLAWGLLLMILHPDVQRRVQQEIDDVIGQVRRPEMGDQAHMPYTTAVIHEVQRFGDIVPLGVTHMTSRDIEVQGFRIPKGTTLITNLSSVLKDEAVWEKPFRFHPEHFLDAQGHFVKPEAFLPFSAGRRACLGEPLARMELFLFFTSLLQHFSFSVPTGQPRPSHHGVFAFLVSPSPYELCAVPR
Sequence of Cytochrome P450 2C19 (P33261 whole entry): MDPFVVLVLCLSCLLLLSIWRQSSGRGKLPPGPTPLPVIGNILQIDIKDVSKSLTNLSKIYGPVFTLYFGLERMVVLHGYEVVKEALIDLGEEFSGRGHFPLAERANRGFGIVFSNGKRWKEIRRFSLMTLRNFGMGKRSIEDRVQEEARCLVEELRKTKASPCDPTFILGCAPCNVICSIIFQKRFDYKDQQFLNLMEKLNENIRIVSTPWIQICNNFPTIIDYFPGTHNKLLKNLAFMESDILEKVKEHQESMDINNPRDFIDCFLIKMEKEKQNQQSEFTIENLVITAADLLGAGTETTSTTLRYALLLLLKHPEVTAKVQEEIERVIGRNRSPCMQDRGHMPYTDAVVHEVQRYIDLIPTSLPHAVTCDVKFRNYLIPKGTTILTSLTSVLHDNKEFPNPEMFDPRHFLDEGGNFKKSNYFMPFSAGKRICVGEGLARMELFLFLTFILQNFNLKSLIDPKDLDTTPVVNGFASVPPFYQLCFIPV
Sequence of Voltage-gated inwardly rectifying potassium channel KCNH2 (Q12809 whole entry): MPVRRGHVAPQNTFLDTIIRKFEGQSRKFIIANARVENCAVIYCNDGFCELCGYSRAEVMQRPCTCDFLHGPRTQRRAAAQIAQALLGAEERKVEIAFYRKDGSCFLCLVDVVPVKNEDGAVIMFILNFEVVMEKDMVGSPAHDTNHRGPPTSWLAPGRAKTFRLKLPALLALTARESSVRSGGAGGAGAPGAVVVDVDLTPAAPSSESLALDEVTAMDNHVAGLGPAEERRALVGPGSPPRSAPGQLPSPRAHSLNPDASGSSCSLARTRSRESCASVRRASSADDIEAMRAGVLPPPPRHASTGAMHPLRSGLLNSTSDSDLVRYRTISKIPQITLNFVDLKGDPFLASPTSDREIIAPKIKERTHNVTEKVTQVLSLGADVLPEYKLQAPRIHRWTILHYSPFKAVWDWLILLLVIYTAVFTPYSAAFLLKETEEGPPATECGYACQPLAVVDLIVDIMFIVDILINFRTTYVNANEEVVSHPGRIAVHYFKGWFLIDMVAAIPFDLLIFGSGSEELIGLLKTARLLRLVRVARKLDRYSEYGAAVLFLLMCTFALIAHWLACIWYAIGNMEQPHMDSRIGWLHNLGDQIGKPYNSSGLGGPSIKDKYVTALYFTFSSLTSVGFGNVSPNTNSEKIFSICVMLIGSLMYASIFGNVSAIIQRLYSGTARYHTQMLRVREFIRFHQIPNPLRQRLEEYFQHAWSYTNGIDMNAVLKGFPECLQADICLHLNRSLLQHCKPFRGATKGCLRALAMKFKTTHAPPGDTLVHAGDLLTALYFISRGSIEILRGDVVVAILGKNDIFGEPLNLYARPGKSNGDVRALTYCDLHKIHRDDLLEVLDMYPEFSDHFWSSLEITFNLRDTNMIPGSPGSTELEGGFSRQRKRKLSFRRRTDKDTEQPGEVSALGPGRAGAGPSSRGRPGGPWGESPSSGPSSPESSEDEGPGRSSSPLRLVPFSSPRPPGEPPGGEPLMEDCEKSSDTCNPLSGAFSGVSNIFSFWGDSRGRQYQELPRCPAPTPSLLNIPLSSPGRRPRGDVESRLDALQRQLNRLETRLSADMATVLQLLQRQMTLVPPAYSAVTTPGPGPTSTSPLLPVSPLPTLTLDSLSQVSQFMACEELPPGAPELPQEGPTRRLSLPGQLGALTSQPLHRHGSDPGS
Sequence of Cytochrome P450 3A4 (P08684 whole entry): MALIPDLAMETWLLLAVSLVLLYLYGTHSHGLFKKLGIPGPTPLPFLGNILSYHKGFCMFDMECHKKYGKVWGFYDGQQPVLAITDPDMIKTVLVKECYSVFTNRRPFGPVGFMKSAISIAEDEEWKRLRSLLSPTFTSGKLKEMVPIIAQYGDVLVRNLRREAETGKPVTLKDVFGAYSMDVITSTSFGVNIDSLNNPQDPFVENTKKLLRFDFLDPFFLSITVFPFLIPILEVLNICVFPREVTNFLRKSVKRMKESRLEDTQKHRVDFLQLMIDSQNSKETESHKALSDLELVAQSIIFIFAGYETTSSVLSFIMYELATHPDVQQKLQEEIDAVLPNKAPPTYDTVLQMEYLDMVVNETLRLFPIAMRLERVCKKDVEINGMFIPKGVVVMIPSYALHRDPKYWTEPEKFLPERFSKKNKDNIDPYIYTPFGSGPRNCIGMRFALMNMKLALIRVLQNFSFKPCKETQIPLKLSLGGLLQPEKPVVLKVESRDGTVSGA

## O=C(NO)c1ccc(N2C[C@H]3CN(Cc4ccc5ccccc5c4)C[C@H]3C2)nc1
Histone deacetylase
  IC50: 45 nM
HCT-116 [1]
  GI50: 700 nM
HeLa
  GI50: 1260 nM
U-937
  GI50: 450 nM
HuT78
  GI50: 340 nM

## O=C(NO)c1cnc(N2C[C@H]3CN(Cc4ccc5ccccc5c4)C[C@H]3C2)nc1
Histone deacetylase
  IC50: 13 nM
HCT-116 [1]
  GI50: 120 nM
HeLa
  GI50: 260 nM
U-937
  GI50: 72 nM
HuT78
  GI50: 79 nM
[2]
  remaining at 0.5 h, 10 µM: 72%
[3]
  remaining at 0.5 h, 10 µM: 45%
[4]
  Papp: 0.5 ×10⁻⁶ cm/s
Cytochrome P450 1A2
  inhibition (INH): Not Active
Cytochrome P450 2A6
  inhibition (INH): Not Active
Cytochrome P450 2C8
  inhibition (INH): Not Active
Cytochrome P450 2C19
  inhibition (INH): Not Active
Cytochrome P450 3A4
  inhibition (INH): Not Active
Cytochrome P450 2D6
  pIC50: 5.00
[5]
  pIC50: 5.39
[6]
  bioavailability: 15%
[7]
  Cmax: 218 ng/mL
[8]
  Cmax: 31 ng/mL
HCT-116 [9]
  T/C: 80%
HCT-116 [10]
  Activity: 28%
[11]
  Drug uptake: 154 nmol/kg
[12]
  Drug uptake: 215 nmol/kg
[13]
  Drug uptake: 80 nmol/kg
Spleen [14]
  Drug uptake: 620 nmol/kg
Spleen [15]
  Drug uptake: 1260 nmol/kg
Spleen [16]
  Drug uptake: 500 nmol/kg
[17]
  concentration at 1 h: 14 nM
[18]
  concentration at 4 h: 25 nM
[19]
  Papp B→A: 9.4 ×10⁻⁶ cm/s
Mus musculus [20]
  fold change (FC): 2
Mus musculus [21]
  fold change (FC): 2

## O=C(NO)c1cnc(N2C[C@H]3CN(C(=O)c4ccc5ccccc5c4)C[C@H]3C2)nc1
Histone deacetylase
  IC50: 12 nM
HCT-116 [1]
  GI50: 590 nM
HeLa
  GI50: 210 nM
U-937
  GI50: 390 nM
HuT78
  GI50: 200 nM

## O=C(NO)c1cnc(N2C[C@@H]3CN(S(=O)(=O)c4ccc5ccccc5c4)C[C@@H]3C2)nc1
Histone deacetylase
  IC50: 64 nM
HCT-116 [1]
  GI50: 740 nM
HeLa
  GI50: 1130 nM
U-937
  GI50: 480 nM
HuT78
  GI50: 300 nM
